In ChEMBL document CHEMBL2046311, “Design, synthesis, and molecular hybrids of caudatin and cinnamic acids as novel anti-hepatitis B virus agents” (Eur J Med Chem, 2012):

Columns and labels:
[1] = Selectivity index, ratio of CC50 for human HepG2(2.2.15) cells to IC50 for Hepatitis B virus infected in human HepG2(2.2.15) cells assessed as inhibition of viral DNA replication; type: functional
How it was run: (§1)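 SI calculated as CC50 (MTT, HepG 2.2.15) divided by IC50 for the named read-out (HBV DNA by real-time PCR, or HBeAg or HBsAg secretion by ELISA), in the same cell line.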

[2] = test system: Hepatitis B virus; experiment: Antiviral activity against Hepatitis B virus infected in human HepG2(2.2.15) cells assessed as inhibition of viral e antigen secretion by ELISA; type: functional, organism-based
How it was run: (§2)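 HepG 2.2.15 cells in RPMI-1640 with 10% fetal calf serum at 37 °C, 5% CO2. Compounds dissolved in DMSO, culture DMSO below 2.5 μL/mL. Secreted HBeAg and HBsAg measured by ELISA. IC50 values are means of at least two experiments.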

[3] = test system: Hepatitis B virus; experiment: Antiviral activity against Hepatitis B virus infected in human HepG2(2.2.15) cells assessed as inhibition of viral DNA replication by PCR analysis; type: functional, organism-based
How it was run: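 HepG 2.2.15 cells grown in RPMI-1640 with 10% fetal calf serum, […] and penicillin/streptomycin at 37 °C, 5% CO2. Compounds added in DMSO, kept below 2.5 μL/mL. HBV DNA quantified by SYBR Green real-time PCR with HBV-specific primers spanning 541–591 bp. IC50 values are means of at least two experiments.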

[4] = Selectivity index, ratio of CC50 for human HepG2(2.2.15) cells to IC50 for Hepatitis B virus infected in human HepG2(2.2.15) cells assessed as inhibition of viral surface antigen secretion; type: functional; how it was run: as §1
[5] = test system: Hepatitis B virus; experiment: Antiviral activity against Hepatitis B virus infected in human HepG2(2.2.15) cells assessed as inhibition of viral surface antigen secretion by ELISA; type: functional, organism-based; how it was run: as §2
[6] = Selectivity index, ratio of CC50 for human HepG2(2.2.15) cells to IC50 for Hepatitis B virus infected in human HepG2(2.2.15) cells assessed as inhibition of viral e antigen secretion; type: functional; how it was run: as §1
[7] = Cytotoxicity against human HepG2(2.2.15) cells by modified-MTT assay; type: cell-based
How it was run: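 HepG 2.2.15 cells in RPMI-1640 with 10% fetal calf serum at 37 °C, 5% CO2. Compounds in DMSO, final DMSO below 2.5 μL/mL. Viability read by modified MTT method. CC50 is the mean of at least two experiments.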

| Structure (SMILES) | Ratio CC50/IC50 [1] | IC50 [2] | IC50 [3] | Ratio CC50/IC50 [4] | IC50 [5] | Ratio CC50/IC50 [6] | CC50 [7] |
| --- | --- | --- | --- | --- | --- | --- | --- |
| CC(=O)[C@]1(O)CC[C@@]2(O)[C@]1(C)[C@H](OC(=O)/C=C(\C)C(C)C)C[C@@H]1[C@@]3(C)CC[C@H](OC(=O)/C=C/c4ccc(Cl)c([N+](=O)[O-])c4)CC3=CC[C@]12O | 71.3 | 79.5 µM | 6.31 µM | 47.3 | 9.52 µM | 5.7 | 450 µM |
| CC(=O)[C@]1(O)CC[C@@]2(O)[C@]1(C)[C@H](OC(=O)/C=C(\C)C(C)C)C[C@@H]1[C@@]3(C)CC[C@H](OC(=O)/C=C/c4ccccc4F)CC3=CC[C@]12O | 68.1 | 21.6 µM | 7.68 µM | 7.3 | 72 µM | 24.2 | 523 µM |
| CC(=O)[C@]1(O)CC[C@@]2(O)[C@]1(C)[C@H](OC(=O)/C=C(\C)C(C)C)C[C@@H]1[C@@]3(C)CC[C@H](OC(=O)/C=C/c4cccc(F)c4)CC3=CC[C@]12O | >224 | 12.6 µM | 4.75 µM | >126.7 | 8.4 µM | >84.7 | > 1060 µM |
| CC(=O)[C@]1(O)CC[C@@]2(O)[C@]1(C)[C@H](OC(=O)/C=C(\C)C(C)C)C[C@@H]1[C@@]3(C)CC[C@H](OC(=O)/C=C/c4cccc(Br)c4)CC3=CC[C@]12O | 97 | 12.5 µM | 4.42 µM | 29.9 | 14.4 µM | 34.4 | 429 µM |
| COc1cc(/C=C/C(=O)O[C@H]2CC[C@@]3(C)C(=CC[C@]4(O)[C@@H]3C[C@@H](OC(=O)/C=C(\C)C(C)C)[C@@]3(C)[C@]4(O)CC[C@@]3(O)C(C)=O)C2)cc(OC)c1 | >87.4 | 380 µM | 11.7 µM | >34.6 | 29.6 µM | >2.7 | > 1020 µM |
| COc1ccccc1/C=C/C(=O)O[C@H]1CC[C@@]2(C)C(=CC[C@]3(O)[C@@H]2C[C@@H](OC(=O)/C=C(\C)C(C)C)[C@@]2(C)[C@]3(O)CC[C@@]2(O)C(C)=O)C1 | >324.1 | 753 µM | 7.3 µM | >36.9 | 64 µM | >3.1 | > 2370 µM |
| CC(=O)[C@]1(O)CC[C@@]2(O)[C@]1(C)[C@H](OC(=O)/C=C(\C)C(C)C)C[C@@H]1[C@@]3(C)CC[C@H](OC(=O)/C=C/c4ccc5c(c4)OCO5)CC3=CC[C@]12O | >256.7 | 43.7 µM | 6.45 µM | >176.7 | 9.37 µM | >37.9 | > 1660 µM |
| CC(=O)[C@]1(O)CC[C@@]2(O)[C@]1(C)[C@H](OC(=O)/C=C(\C)C(C)C)C[C@@H]1[C@@]3(C)CC[C@H](OC(=O)/C=C/c4ccc(F)c(C(F)(F)F)c4)CC3=CC[C@]12O | >149.2 | 798 µM | 8.93 µM | >18.6 | 71.6 µM | >1.7 | > 1330 µM |
| CC(=O)[C@]1(O)CC[C@@]2(O)[C@]1(C)[C@H](OC(=O)/C=C(\C)C(C)C)C[C@@H]1[C@@]3(C)CC[C@H](OC(=O)/C=C/c4ccc(Br)cc4)CC3=CC[C@]12O | >80.6 | 485 µM | 16 µM | >35.5 | 36.4 µM | >2.7 | > 1290 µM |
| CC(=O)[C@]1(O)CC[C@@]2(O)[C@]1(C)[C@H](OC(=O)/C=C(\C)C(C)C)C[C@@H]1[C@@]3(C)CC[C@H](OC(=O)/C=C/c4ccccc4)CC3=CC[C@]12O | >239.9 | 94.2 µM | 5.91 µM | >29.3 | 48.3 µM | >15 | > 1420 µM |
| CC(=O)[C@]1(O)CC[C@@]2(O)[C@]1(C)[C@H](OC(=O)/C=C(\C)C(C)C)C[C@@H]1[C@@]3(C)CC[C@H](OC(=O)/C=C/c4ccc(C(F)(F)F)cc4)CC3=CC[C@]12O | >125.9 | 1270 µM | 10.1 µM | >21.1 | 60.2 µM | >1 | > 1270 µM |
| CC(=O)[C@]1(O)CC[C@@]2(O)[C@]1(C)[C@H](OC(=O)/C=C(\C)C(C)C)C[C@@H]1[C@@]3(C)CC[C@H](OC(=O)/C=C/c4ccc(Cl)c(Cl)c4)CC3=CC[C@]12O | >101.2 | 949 µM | 14.1 µM | >12.7 | 112 µM | >1.5 | > 1420 µM |
| CC(=O)[C@]1(O)CC[C@@]2(O)[C@]1(C)[C@H](OC(=O)/C=C(\C)C(C)C)C[C@@H]1[C@@]3(C)CC[C@H](OC(=O)/C=C/c4ccc(F)c(F)c4)CC3=CC[C@]12O | >277 | 69.2 µM | 4.66 µM | >82.7 | 15.6 µM | >18.7 | > 1290 µM |
| CC(=O)[C@]1(O)CC[C@@]2(O)[C@]1(C)[C@H](OC(=O)/C=C(\C)C(C)C)C[C@@H]1[C@@]3(C)CC[C@H](OC(=O)/C=C/c4ccc(F)cc4)CC3=CC[C@]12O | >123.9 | 39.5 µM | 10.4 µM | >28.3 | 45.6 µM | >32.6 | > 1290 µM |
| CCOc1cccc(/C=C/C(=O)O[C@H]2CC[C@@]3(C)C(=CC[C@]4(O)[C@@H]3C[C@@H](OC(=O)/C=C(\C)C(C)C)[C@@]3(C)[C@]4(O)CC[C@@]3(O)C(C)=O)C2)c1 | >230.1 | 141 µM | 9.3 µM | >85.9 | 24.9 µM | >15.2 | > 2140 µM |
| CC(=O)[C@]1(O)CC[C@@]2(O)[C@]1(C)[C@H](OC(=O)/C=C(\C)C(C)C)C[C@@H]1[C@@]3(C)CC[C@H](OC(=O)/C=C/c4cccc(C)c4)CC3=CC[C@]12O | >192.6 | 132 µM | 7.22 µM | >54.7 | 25.4 µM | >10.5 | > 1390 µM |
| CC(=O)[C@]1(O)CC[C@@]2(O)[C@]1(C)[C@H](OC(=O)/C=C(\C)C(C)C)C[C@@H]1[C@@]3(C)CC[C@H](OC(=O)/C=C/c4ccccc4Cl)CC3=CC[C@]12O | >50.1 | 550 µM | 22.9 µM | >40.4 | 28.4 µM | >2.1 | > 1150 µM |
| CC(=O)[C@]1(O)CC[C@@]2(O)[C@]1(C)[C@H](OC(=O)/C=C(\C)C(C)C)C[C@@H]1[C@@]3(C)CC[C@H](OC(=O)/C=C/c4cccc([N+](=O)[O-])c4)CC3=CC[C@]12O | >28.1 | 207 µM | 56.7 µM | >31.7 | 50.3 µM | >7.7 | > 1590 µM |
